{"source": "paper PMC2174336", "about": "(The Journal of Cell Biology, 2001)", "molecules": {"B1": {"name": "C(1-8;3-9) peptide (peptide)", "peptide": "CPCFLLGCC", "modifications": "disulfide 1-8, 3-9"}, "B2": {"name": "CLLGC peptide (peptide)", "peptide": "CLLGC", "modifications": "also: cyclic, type of ring not given here"}}, "key": {"THP-1 cells [1]": {"system": "THP-1 cells", "assay": "THP-1 cell adhesion to immobilized peptides or GST fusion proteins", "type": "cell-based", "conditions": "60 min; for THP-1 cell binding to substance coated on microtiter wells: phorbol ester–activated THP-1 cells, phosphatase assay", "in_short": "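Proteins or synthetic peptides coated at 2 μg per well in TBS unless indicated; polymerised peptide made with 0.25% final glutaraldehyde. Wells blocked with 5% BSA and washed with PBS. Cells were preactivated for 30 min at room temperature in serum-free medium with 50 nM phorbol dibutyrate or 200 μM activating peptide. Then 10^5 cells/well were incubated 60 min at 37°C. Bound cells were read by cellular phosphatase assay.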"}, "αMβ2 integrin [2]": {"system": "αMβ2 integrin", "assay": "Phage binding to purified αMβ2 integrin", "conditions": "phage-displayed peptide; data not shown"}, "THP-1 cells [3]": {"system": "THP-1 cells", "assay": "THP-1 cell adhesion to von Willebrand factor", "type": "cell-based", "conditions": "data not shown", "in_short": "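THP-1 cells were incubated 60 min at 37°C in wells coated with von Willebrand factor or fibronectin (2 μg per well, BSA-blocked), with test peptides at the indicated concentrations. Unbound cells were washed off with PBS and bound cells read by phosphatase assay. Triplicate wells.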"}, "THP-1 cells [4]": {"system": "THP-1 cells", "assay": "Inhibition of THP-1 cell adhesion to LLG-C4-GST or LLG-C4 substratum", "type": "cell-based", "in_short": "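THP-1 cells were mixed in suspension with test peptides at the indicated final concentrations, or with 2.5 mM EDTA. They were then incubated 60 min in wells coated with peptide–GST fusion. Unbound cells were removed by PBS washing and bound cells quantitated by phosphatase assay. Mean of triplicate wells; repeated in two further experiments.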"}, "THP-1 cells [5]": {"system": "THP-1 cells", "assay": "THP-1 cell migration on fibrinogen-coated Transwell filters", "type": "cell-based", "conditions": "200 μM; 8-μm Transwell; 10% serum; 18 h; n = 6", "in_short": "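Both faces of 8-μm-pore Transwell filters were coated with fibrinogen or peptide–GST fusion (40 μg/ml; GST control) and blocked with 5% BSA. THP-1 cells (5×10^4) were placed in the upper chamber in 10% serum medium, ± test peptides at 200 μM; the lower chamber held the same medium. After 18 h at 37°C, filters were methanol-fixed and stained with 0.1% toluidine blue. Cells on the lower surface were counted microscopically.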"}, "Jurkat cells": {"system": "Jurkat cells", "assay": "Jurkat cell adhesion to ICAM-1-Fc", "type": "cell-based"}, "THP-1 cells [6]": {"system": "THP-1 cells", "assay": "THP-1 adhesion to A2 domain-deleted von Willebrand factor", "type": "cell-based", "conditions": "phosphatase assay; triplicate wells", "in_short": "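Wild-type or A2-domain-deleted recombinant von Willebrand factor was captured on wells coated with anti-von Willebrand factor antibody D′-D3. THP-1 cells were incubated with competitor peptides at the stated concentrations. Bound cells were read by phosphatase assay, expressed relative to wild-type von Willebrand factor binding (100%). Triplicate wells; similar in two further experiments.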"}, "T cells": {"system": "T cells", "assay": "T cell binding to TNF-α-stimulated Eahy926 endothelial cell monolayer", "type": "cell-based", "conditions": "peptide 50 μM; 45 min; phosphatase assay; triplicate wells", "in_short": "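Eahy926 endothelial cells were seeded at 5×10^4/well, grown 3 d, then stimulated 16 h with TNF-α (10 ng/ml). Blood T cells were isolated by Ficoll-Hypaque and nylon wool. T cells (1.5×10^5/well) were bound 30 min at 4°C then 15 min at 37°C, with test or control peptide at 50 μM. Unbound cells were removed by immersing the plate in PBS. Phosphatase assay; triplicate wells.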"}, "αM subunit I domain": {"system": "αM subunit I domain", "assay": "LLG-C4-GST binding to purified αM subunit I domain", "conditions": "LLG-C4-GST 10 μg/ml; for inhibition of LLG-C4-GST binding to the I domain: peptide 100 μM, triplicate wells", "in_short": "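The αM I domain was expressed as a GST fusion in E. coli, purified on glutathione beads and released by thrombin cleavage; it was then coated on wells. Peptide–GST fusion or GST at the indicated concentrations (10 μg/ml in methods) was incubated 1 h in 25 mM octylglucoside/TBS/1 mM MnCl2. Bound protein was detected with Eu3+-labelled anti-GST antibodies. Triplicate wells, three experiments.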"}, "αMβ2 integrin [7]": {"system": "αMβ2 integrin", "assay": "LLG-C4-GST binding to immunocaptured αMβ2 integrin", "conditions": "integrin immunocaptured with MEM170 or OKM1", "in_short": "(§1)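 Integrins from buffy-coat lysate in 1% octylglucoside/1 mM MnCl2/TBS were captured for 2 h at 4°C on wells coated with subunit antibodies (MEM170, OKM1 or 2E7), then washed five times. Peptide–GST fusion or GST (10 μg/ml; 2 μg/well per legend) bound 1 h in 25 mM octylglucoside/TBS/1 mM MnCl2, ± EDTA. Detection by Eu3+-chelate-labelled anti-GST antibody fluorescence. Repeated three times.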"}, "[8]": {"system": "αXβ2 integrin–transfected L cells", "assay": "Binding of αXβ2 integrin-transfected L cells to LLG-C4-GST", "type": "cell-based, mouse", "conditions": "three experiments in triplicate wells", "in_short": "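αXβ2-transfected mouse L cells were incubated in wells coated with peptide–GST fusion or GST (2 μg/well, BSA-blocked), 60 min at 37°C, 10^5 cells/well. The β2-blocking antibody 7E4 or EDTA served as competitors. After PBS washing, bound cells were read by phosphatase assay and given as percentage adhesion. Triplicate wells; three experiments.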"}, "β2 integrin": {"system": "β2 integrin", "assay": "LLG-C4-GST binding to integrin immunocaptured with β2 subunit antibody 2E7", "conditions": "β2 subunit antibody 2E7 used for immunocapture", "in_short": "as §1"}, "[9]": {"target": "β2 integrins of THP-1 cells (adhesion to LLG-C4 substrata)"}, "[10]": {"target": "β2 integrins of THP-1 cells (adhesion to LLG-C4 substrata)", "remark": "listed apart in the source"}}, "note": "Bridges are numbered along the chain shown (N, C = ends). Where no end group is shown, it is not given here."}
{"molecule": "CPCFLLGCC (also: bicyclic or more (positions not given here)) [LLG-C4]", "values": [{"measurement": "THP-1 cell binding to substance coated on microtiter wells", "setting": "THP-1 cells [1]", "value": "bound strongly"}, {"measurement": "affinity to αMβ2 in phage-binding experiments in comparison to the other clones", "setting": "αMβ2 integrin [2]", "value": "higher affinity"}]}
{"molecule": "CLLGC (disulfide)", "values": [{"measurement": "inhibition of THP-1 binding to von Willebrand factor at 500 μM", "setting": "THP-1 cells [3]", "value": "inhibited"}, {"measurement": "concentrations at which THP-1 cell adhesion on LLG-C4-GST was readily inhibited", "setting": "THP-1 cells [4]; LLG-C4-GST substratum, phosphatase assay", "value": "≥ 1", "unit": "mM"}]}
{"molecule": "CPCFLLGCC (also: bicyclic or more (positions not given here)) [C(1-9;3-8)]", "values": [{"measurement": "effect on THP-1 cell migration on fibrinogen", "setting": "THP-1 cells [5]", "value": "inhibited only partially"}, {"measurement": "THP-1 cell binding to peptide cross-linked with glutaraldehyde", "setting": "THP-1 cells [1]; peptide coated in presence of glutaraldehyde, 10^5 cells per well", "value": "inactive even after the cross-linking"}, {"measurement": "THP-1 cell binding to substance coated on microtiter wells", "setting": "THP-1 cells [1]", "value": "failed to bind"}, {"measurement": "inhibition of Jurkat cell adhesion to ICAM-1-Fc (in words)", "setting": "Jurkat cells", "value": "severalfold less active and had hardly any effect"}, {"measurement": "fold less active than C(1-8;3-9), THP-1 cell adhesion on LLG-C4-GST", "setting": "THP-1 cells [4]; relative to C(1-8;3-9)", "value": 20, "unit": "fold"}]}
{"molecule": "ACDCRGDCFCG (also: bicyclic or more (positions not given here)) [RGD-4C]", "values": [{"measurement": "effect on THP-1 adhesion to the A2-deleted von Willebrand factor", "setting": "THP-1 cells [6]", "value": "blocked"}, {"measurement": "effect on T cell binding to TNF-α–stimulated endothelial cells", "setting": "T cells", "value": "no effect"}]}
{"molecule": "CPCFLLGCC [LLG-C4 (1)]", "values": [{"measurement": "inhibition of LLG-C4-GST binding to the I domain", "setting": "αM subunit I domain", "value": "blocked"}]}
{"molecule": "O=C(O)CN(CCN(CC(=O)O)CC(=O)O)CC(=O)O", "note": "[EDTA]", "values": [{"measurement": "effect of EDTA on LLG-C4-GST binding to αMβ2 integrin", "setting": "αMβ2 integrin [7]", "value": "inhibited the binding"}, {"measurement": "binding of αXβ2-transfected L cells to LLG-C4-GST, effect of competitor", "setting": "[8]", "value": "inhibited"}, {"measurement": "effect of EDTA on LLG-C4-GST binding to the I domain", "setting": "αM subunit I domain; EDTA 2.5 mM", "value": "blocked the binding"}, {"measurement": "effect of EDTA on THP-1 binding to LLG-C4-GST", "setting": "THP-1 cells [4]; EDTA 2.5 mM, phorbol ester–activated cells", "value": "abolished the binding"}, {"measurement": "effect of EDTA on LLG-C4-GST binding to integrin captured with 2E7", "setting": "β2 integrin", "value": "only partially inhibited"}]}
{"molecule": "CAAGC (disulfide)", "values": [{"measurement": "competition of THP-1 cell adhesion on LLG-C4-GST (in words)", "setting": "THP-1 cells [4]; LLG-C4-GST substratum", "value": "only a weak competitor"}]}
{"molecule": "CPCFLLGCC [LLG-C4 (2)]", "values": [{"measurement": "inhibition of LLG-C4-GST binding to the I domain", "setting": "αM subunit I domain", "value": "did not inhibit"}]}
{"molecule": "B1", "values": [{"measurement": "IC50 of inhibition of THP-1 cell adhesion on LLG-C4-GST (blocks m22 with m1)", "setting": "[9]", "value": 20, "unit": "µM"}]}
{"molecule": "B2", "values": [{"measurement": "inhibition of THP-1 cell adhesion on LLG-C4-GST (blocks m22 with m1)", "setting": "[10]", "value": "> 1", "unit": "mM"}]}
